Assay: Toxicity liver stage against HepG2, at 10uM
Type: cell-based
Set-up: test concentration 10 uM, cell line HepG2-A16-CD81EGFP
Settings: human, HepG2-A16-CD81EGFP cells; read-out: INHIBITION
Outline: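 Uninfected HepG2-A16-CD81EGFP cells, 3 × 10^3 per well, 1536-well, plated on prespotted compound at 10 μM final, parasite-free screening media added to match infected plates; puromycin 10 μM positive, DMSO 0.5% negative; run in parallel with 48 h PbLuc assay at 37 °C, 5% CO2; viability by CellTiter-Glo luminescence, normalized to controls.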

SMILES	cytotoxicity at 10 µM [%]
CC(C)c1nnc2sc(CC3CN(Cc4ccccc4)CCO3)nn12 (stereo unspecified)	-2.66
Cc1cc(C(=O)NC2CCC3(CCC(=O)N3)CC2)no1 (stereo unspecified)	4.23
CC(C)C(C(=O)NC1CC1)n1cnc2cc(F)c(F)cc21 (stereo unspecified)	15.3
COCC(=O)N1CCCC2(CCN(c3cncnc3)C2=O)C1 (stereo unspecified)	-72.5
CCCc1n[nH]c(C2CN(Cc3nnc(C4CC4)o3)CCO2)n1 (stereo unspecified)	-20.2
COc1cccc(CNC(CN2CCN(C)CC2)c2ccccc2)c1 (stereo unspecified)	12.5
COCCN1C(=O)CO[C@@H]2CN(S(=O)(=O)c3ccccc3)C[C@H]21	0.975
O=C(NCc1ccco1)[C@@H]1C[C@H]2OCC[C@H]2N(c2ncc(F)cn2)C1	-0.113
CN(CC1(CO)CCCC1)c1nc2c(c(=O)[nH]1)Cc1ccccc1OC2	11.7
O=C(Nc1cccc(CNCc2cccs2)c1)C1CCCC1	-4.59
CC(C)Cc1nc(OCC(N)=O)c(C#N)c2c1CCC2	75.7
Cc1cc(CNc2cc(Cl)ccc2Cl)no1	18.9
Cc1nn(CCC#N)c(C)c1CCC(=O)N(C(C)C)C1CC1	-2.72
COc1ccc2c(c1)C(=O)NC1(CC2)CCN(Cc2ccccc2)C1 (stereo unspecified)	0.585
COc1ccccc1CN1CCCCC1c1n[nH]cc1-c1cc(C)no1 (stereo unspecified)	13.6
Cc1ccc2c(c1)c(C)cc(=O)n2CCCN	1.14
CN1CCN(Cc2cn3c(n2)CN(C2CCOCC2)CC3)CC1	3.91
CNC(=O)C1(CCCc2ccccn2)CN(Cc2coc(C)n2)C1	8.62
CC(C)CNc1nc(C(=O)/N=c2\[nH]nc(C(C)(C)C)s2)cs1	9.6
CCN(C)S(=O)(=O)N1CCCC(c2cccc(C(=O)O)c2)C1 (stereo unspecified)	0.91
Cc1ccc(OC2(C(=O)N(C)Cc3ccoc3)CCNCC2)cc1	9.41
Cc1ccc(CNCc2nnc3n2CCCC3C(F)(F)F)s1 (stereo unspecified)	20.7
Cn1cc(C(=O)NCc2ccc(OC3CCCCC3)nc2)ccc1=O	28.8

SMILES	cytotoxicity at 10 µM [%]
CCCc1noc(CN2CCCCC2Cn2cncn2)n1 (stereo unspecified)	4.84
Cc1ccc(CN2C[C@@H]3COC[C@]3(COc3ccc(C#N)cn3)C2)o1	0.777
CC(C)N1CCc2c(C#N)c(NCc3ccco3)n3cnnc3c2C1	-2.02
Cn1nc(COc2cccnc2)c2c1CCN(c1cnccn1)C2	1.34
COCCN(Cc1nc2c(cnn2C)c(=O)[nH]1)C(C)COC (stereo unspecified)	-4.6
CC(C)c1nccn1CCn1cnc2ccsc2c1=O	4.4
COCCN1CC2(CCC1=O)CCN(Cc1nnc(C)o1)CC2	-5.81
c1cncc(CO[C@H]2CC[C@H]3[C@@H]2OCCN3C2CCOCC2)c1	-14.4
O=C1N(CCCc2ccccc2)CCCC1(O)CNCc1ccccc1 (stereo unspecified)	10.4
O=C1N[C@@H]2CCN(C(=O)N3CCOCC3)[C@@H]2C(=O)N1Cc1ccccc1	-3.36
OC1(CN2CCCC2)COCCN(c2ncnc3[nH]ccc23)C1 (stereo unspecified)	10.7
Cc1ccc(S(=O)(=O)NCCCN2CCC(O)CC2)cc1Cl	8.68
Cc1ccccc1C(=O)Nc1cnn(CC(=O)NC2CCCC2)c1	-18.4
CC(C)C(NC(=O)N1CCS(=O)(=O)CC1)c1ccccc1Cl (stereo unspecified)	13.3
Cc1cnn(C(C)C(=O)NCC2CCN(c3cnn(C)c(=O)c3)CC2)c1 (stereo unspecified)	2.81
O=C(C1CCCOC1)N(CC(F)F)c1cccc(Cl)c1 (stereo unspecified)	8.27
CC(C(=O)NCc1ccnc(Oc2ccc(F)cc2)c1)n1cncn1 (stereo unspecified)	-3.63
O=C(CNC(=O)c1cnc2ccccc2c1O)NCCCn1ccnc1	-5.28
c1cncc(CN2CCN3C[C@H](Oc4cncnc4)C[C@H]3C2)c1	-100
CCOCC(=O)N1CCC(C2CCN(Cc3ccc(Cl)cc3)C2)CC1 (stereo unspecified)	-9.15
O=C(Nc1cccnc1-n1cc(Cl)cn1)C1CC1	-42.7
Cn1cc(CCNC(=O)c2cc3ccccc3nc2N2CCCC2)cn1	-1.29
O=C(Nc1cnn(CCN2CCOCC2)c1)c1ccccc1Cl	-5.81

SMILES	cytotoxicity at 10 µM [%]
O=C(c1cnc(NCCC2CCCO2)c(Cl)c1)N1CCOCC1 (stereo unspecified)	7.74
CNC(=O)CN1CCC(c2nn(C)c(=O)n2-c2ccccc2)CC1	-14
CCC1CN(CC(=O)NCC(C)C)CCO1 (stereo unspecified)	14.4
CCS(=O)(=O)N1CCN(CCn2cccn2)c2nc(C)ccc2C1	9.88
OC(CNCCn1cccn1)COc1ccc(F)cc1 (stereo unspecified)	-16.6
Cc1ccc(CC(=O)N2CCCC(c3n[nH]c4nccnc34)C2)cc1 (stereo unspecified)	-22.2
CC(C)N(C(=O)c1ccccc1-c1nc2c([nH]1)CCNC2)C(C)C	-45
Cc1cc(F)cc(S(=O)(=O)Nc2ccn(CCCC#N)n2)c1	18
CN1CC2(CCCN(Cc3nnc(-c4ccccc4)o3)CC2)OC1=O (stereo unspecified)	0.184
CN(C)c1ncc2c(n1)C1(CCN(Cc3cccnc3)C1)COC2 (stereo unspecified)	9.05
N#CCCN(CCC#N)C(=O)CN1CCCC1Cc1cccc(F)c1 (stereo unspecified)	-10.5
CCN(Cc1ccc2c(c1)OCCO2)C(=O)NCc1nc(C)cs1	1.47
CC(C)(C)c1cn2nc(N3CCC[C@@H]3CO)sc2n1	3.64
CC(O)CNC(=O)NCc1ccc(N2CCNC(=O)C2)cc1 (stereo unspecified)	-7.23
CCC1=NN2C(=N)C(=Cc3cccn3-c3ccc(Br)cc3)C(=O)N=C2S1	-7.83
Cc1cccc(COC[C@]23COC[C@H]2CN(C(=O)c2ccsc2)C3)n1	-7.85
C/C(=C\c1ccco1)CN(C)C(C)Cc1cc(C)ccn1 (stereo unspecified)	0.277
O=C([C@H]1CN(Cc2ccoc2)C[C@H]2OCC[C@@H]12)N1CCCCO1	7.86
C[C@@H]1CN(C(=O)C2(Cn3cccn3)CC2)CC[C@@]1(O)C1CC1	-2.6
O=S1(=O)c2ccccc2C2(CCN(Cc3ccccc3)C2)N1CC1CC1 (stereo unspecified)	16.3
COc1c(CNCc2cccc(Cn3ccnc3)c2)c(C)nn1C	5.61
COc1cccc(CC(=O)N2CC[C@@H]3CN(C)S(=O)(=O)[C@@H]3CC2)c1	-2.36
Cc1ccc(C(=O)NCC(O)c2cnn(C)c2)c(Br)c1 (stereo unspecified)	-6.53

SMILES	cytotoxicity at 10 µM [%]
Cc1cc(CNC(=O)N2CCc3ccccc3C2CO)c(C)o1 (stereo unspecified)	7.44
CCC(C)(C)NC(=O)c1ncn2c1CN(C)S(=O)(=O)c1ccccc1-2	-137
Cc1nc(C)n(CC2CCCN(c3ncnc4ccccc34)C2)n1 (stereo unspecified)	17.4
Cc1nccn1CCCNC(=O)C1CCCCN1Cc1ccncc1 (stereo unspecified)	-8.18
CC(C)c1nccn1C1CCCN(C(=O)c2ccsc2)C1 (stereo unspecified)	-5.2
CC(C)Cn1cncc1CNC1CCCNC1 (stereo unspecified)	-0.391
N#Cc1cccc(CN(CC(=O)N2CCCC2)CC2CCCO2)c1 (stereo unspecified)	-5.52
CC(Cn1ccnc1)NC(=O)N1CCN(Cc2ccco2)CC1 (stereo unspecified)	-2.07
CCc1nccn1C1CCCN(C(=O)c2cccc3c2OCO3)C1 (stereo unspecified)	-8.87
Cn1nc(Cn2cccn2)c2c1CN(Cc1ccoc1)C2	-3.77
CCN(Cc1ccoc1)C(C(N)=O)c1ccc(C#N)cc1 (stereo unspecified)	-18.6
COCc1noc(-c2ccc(N(C)Cc3cc(C)no3)nc2)n1	-17.2
OC(CN1CCC(CNCc2ccccn2)CC1)c1ccccc1 (stereo unspecified)	-2.15
COC(=O)CC(NC(=O)c1ccc(OC)cc1OC)c1cccs1 (stereo unspecified)	-0.554
CCc1nc(C)sc1CN1CC[C@@](O)(C2CCOCC2)[C@H](C)C1	1.71
COCCCN1CC2(CCCN(c3ncc(Cl)cc3F)C2)CCC1=O (stereo unspecified)	-13.1
Cc1cnc2c(C(=O)N3CCCC(OCc4ccccn4)C3)cnn2c1 (stereo unspecified)	-5.2
COc1ccccc1-n1nc(C(C)C)nc1Cc1nnc(N)s1	6.48
CS(=O)(=O)c1cccc(C(N)c2ccc(F)cc2)c1 (stereo unspecified)	-19.9
CSc1cccc(NC(C)C(=O)Nc2nccs2)c1 (stereo unspecified)	3.05
CCCc1nnc(NCCc2noc(C3CC3)n2)o1	0.0902
N#Cc1ccccc1CN1C[C@@H]2CC[C@H]1CN(C(=O)c1cccnc1)C2	-0.849
CC(C)(C)Oc1ccc(C(=O)N2CCOCC2c2ncon2)cc1 (stereo unspecified)	-0.968

SMILES	cytotoxicity at 10 µM [%]
Cn1cc(CN2CCCC23CCN(C(=O)c2cccs2)CC3)cn1	2.17
C=c1ccoc1=C1NN=C(CNCCn2cc(C)cn2)O1	1.12
CC(Cn1cccn1)NC(=O)Nc1nccs1 (stereo unspecified)	-9.55
Fc1cccc(CN2CCO[C@H]3[C@@H](OCc4ccccn4)CC[C@@H]32)c1	-0.902
N#Cc1ccc(NCCc2n[nH]c(=O)[nH]2)cc1Cl	26.5
Cc1cnn(CC2CCCN2C(=O)CCc2nc3ccccc3[nH]2)c1 (stereo unspecified)	-12.9
CC(NC(=O)CN(C)S(C)(=O)=O)c1nnc2n1CCCCC2 (stereo unspecified)	-10.2
CCNC(=O)c1ccc(NC(=O)N(C)Cc2cc(C)on2)cc1	-4.22
CN1CCn2c(-c3ccccc3)cnc2C12CCN(CC1CC1)CC2	5.35
CN(CC1COc2ccccc2O1)C(=O)NCCCn1cncn1 (stereo unspecified)	-0.884
CS(=O)(=O)NCC1CCCN(C(=O)Nc2cccc3ccccc23)C1 (stereo unspecified)	-139
CN1CCN(CCCN(C)S(=O)(=O)CC2CCCCC2)CC1	-10.1
CCC=C(C)C(=O)NCc1ccnc(OC)c1	-2.51
CC1CS(=O)(=O)CCN1Cc1ccccc1N(C)C (stereo unspecified)	5.29
CSCCN(C)Cc1ccc(F)cc1C#N	4.81
COC(C)c1noc(CN2CCCNCC2)n1 (stereo unspecified)	5.6
Cc1ccc(C(=O)NCCN2CCOCC2)c(=O)[nH]1	-8.44
CC(C)N(C)C[C@H]1C[C@@H]2CN(Cc3ccco3)C[C@@H]2O1	-4.22
Cc1ccc(C(O)CNC(=O)NCc2nc(C)cs2)cc1 (stereo unspecified)	-13.3

From ChEMBL document CHEMBL4513216, “Probing the Open Global Health Chemical Diversity Library for Multistage-Active Starting Points for Next-Generation Antimalarials” (ACS Infect Dis, 2020)
